Measurements: ChEMBL document CHEMBL3865803, “Bicyclic octahydrocyclohepta[b]pyrrol-4(1H)one derivatives as novel selective anti-hepatitis C virus agents” (Eur J Med Chem, 2016)

Columns and labels:
[1] = Cytotoxicity against human Huh7.5 cells measured after 48 hrs by MTS assay; type: toxicity, cell-based, Huh-7; details: Huh7.5 cells
Summary of the method: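 Parental Huh7.5 cells were treated 12 h after seeding with 8-10 dilutions of compound or DMSO (1% final) for 48 h at 37 °C. Viability was read by MTS bioreduction to formazan. CC50 is the concentration halving the MTS signal, mean ± SD of three independent experiments.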

[2] = Selectivity index, ratio of CC50 for human Huh7.5 cells to EC50 for HCV genotype 1b infected in human Huh7/Rep-Feo1b replicon cells; design: species or system Huh-7
[3] = Selectivity index, ratio of CC50 for human Huh7.5 cells to EC50 for HCV genotype 2a infected in human Huh7.5-FGR-JC1-Rluc2A replicon cells; design: species or system Huh-7
Hepatitis C virus [4] = assay: Antiviral activity against HCV genotype 2a infected in human Huh7.5-FGR-JC1-Rluc2A replicon cells assessed as inhibition of viral RNA replication incubated for 48 hrs by luciferase reporter gene assay; type: functional, cell-based, Hepacivirus hominis; details: Huh-7, 48 h
Summary of the method: (§1)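 EC50 from concentration-response in replicon cells (gt1b firefly, gt2a Renilla luciferase reporter) maintained with G418. Compound added 12 h post-seeding (~1 × 10^4 cells/well), 48 h exposure, DMSO 1% final. Luciferase was compared with DMSO controls; the value is the mean ± SD of three independent 8-12 point quarter-log dilution series, calculated with CalcuSyn.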

Hepatitis C virus [5] = assay: Antiviral activity against HCV genotype 1b infected in human Huh7/Rep-Feo1b replicon cells assessed as inhibition of viral RNA replication measured after 48 hrs by luciferase reporter gene assay; type: functional, cell-based, Hepacivirus hominis; details: Huh-7, 48 h; summary of the method: as §1
Hepatitis C virus [6] = assay: Antiviral activity against HCV genotype 1b infected in human Huh7/Rep-Feo1b replicon cells assessed as inhibition of viral RNA replication at 50 uM measured after 48 hrs by luciferase reporter gene assay relative to control; type: functional, Hepacivirus hominis; details: Huh-7, 48 h
Summary of the method: (§2)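 Replicon cells (gt1b firefly luciferase; gt2a Renilla luciferase) in DMEM/10% FBS with G418, ~1 × 10^4 cells/well, dosed 12 h after seeding with 50 µM compound or DMSO (1% final) for 48 h at 37 °C. Cells were PBS-washed and luciferase read; % inhibition was taken versus DMSO-treated cells, mean±SD, n=3.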

Hepatitis C virus [7] = assay: Antiviral activity against HCV genotype 2a infected in human Huh7.5-FGR-JC1-Rluc2A replicon cells assessed as inhibition of viral RNA replication at 50 uM measured after 48 hrs by luciferase reporter gene assay relative to control; type: functional, Hepacivirus hominis; details: Huh-7, 48 h; summary of the method: as §2
Hepatitis C virus [8] = assay: Antiviral activity against Hepatitis C virus genotype 1b infected in human MH14 cells assessed as inhibition of viral RNA replication after 48 hrs by quantitative RT-PCR analysis; type: functional, cell-based
Summary of the method: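 MH-14 cells carrying HCV subgenomic replicons, in 12-well plates, were treated with a range of concentrations or DMSO 12 h after seeding. Cellular HCV RNA was quantified by qRT-PCR with HCV-specific primers, using β-actin primers as reference.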

| EC50 (Hepatitis C virus [4]) | EC50 (Hepatitis C virus [5]) | EC50 (Hepatitis C virus [8]; MH14, 48 h) | Compound | CC50 at 48 h [1] | Ratio CC50/EC50 [2] | Ratio CC50/EC50 [3] | inhibition at 50 µM (Hepatitis C virus [6]) | inhibition at 50 µM (Hepatitis C virus [7]) | inhibition (Hepatitis C virus [8]; Hepacivirus hominis) |
| --- | --- | --- | --- | --- | --- | --- | --- | --- | --- |
| 15.3 µM | 25.3 µM |  | CCOC(=O)[C@@H]1C[C@@H]2/C(=N/O)CCCC[C@@H]2N1S(=O)(=O)c1ccc(C)cc1 (racemic) | > 200 µM | 7.9 | 13.1 | 63% | 66% |  |
| 4.5 µM | 1.8 µM | 3.82 µM | CCOC(=O)[C@@H]1C[C@@H]2/C(=N/Nc3ccccc3)CCCC[C@@H]2N1S(=O)(=O)c1ccc(C)cc1 (racemic) | > 200 µM | 112.4 | 44.2 | 88% | 70% | Dose-dependent effect |
| 25.8 µM | 27.2 µM |  | CCOC(=O)[C@@H]1C[C@@H]2[C@@H](OC(C)=O)CCCC[C@@H]2N1S(=O)(=O)c1ccc(C)cc1 (racemic) | > 200 µM | 7.3 | 7.7 | 60% | 73% |  |
| 11.6 µM | 14.3 µM |  | CCOC(=O)[C@@H]1C[C@@H]2/C(=N/NC(N)=S)CCCC[C@@H]2N1S(=O)(=O)c1ccc(C)cc1 (racemic) | > 200 µM | 14 | 17.3 | 66% | 58% |  |
